Experimental data collected from several papers.
Protocols differ between the studies behind these lines.
emrE: emrE (Escherichia coli, UniProt P23895)
MAOB: Amine oxidase [flavin-containing] B (MAOB, Homo sapiens, UniProt P27338)
CA9: Carbonic anhydrase 9 (CA9, Homo sapiens, UniProt Q16790)
CHRNA9: Neuronal acetylcholine receptor subunit alpha-9 (CHRNA9, Homo sapiens, UniProt Q9UGM1)
HRH1: Histamine H1 receptor (HRH1, Homo sapiens, UniProt P35367)

SMILES	target	assay	test system	conditions	quantity	result
C[n+]1ccc(-c2cc[n+](C)cc2)cc1	emrE	binding, fluorescence	–	–	Kd	73 µM
CC1=C(O)C(=O)C=C2C1=CC=C1[C@@]2(C)CC[C@@]2(C)[C@@H]3C[C@](C)(C(=O)O)CC[C@]3(C)CC[C@]12C	Cytochrome P450 3A5 (CYP3A5, Homo sapiens, UniProt P20815)	binding, BLI	SAS	–	Kd	2.07 µM
CC[C@H](C)[C@H](N)C(=O)N1CCC[C@H]1C(=O)N1CCC[C@H]1C(=O)NCC(=O)N[C@H](C(=O)N1CCC[C@H]1C(=O)N[C@@H](Cc1ccc(O)cc1)C(=O)O)C(C)C	MAOB	enzyme activity, inhibitor, fluorescence	–	–	IC50	9410 µM
Cc1nccc2c1[nH]c1ccccc12	emrE	binding, fluorescence	–	–	Kd	46 µM
Cc1c(Cl)c(=O)oc2cc(OCCCC[Se]C#N)ccc12	CA9	enzyme activity, inhibitor, stopped-flow	–	–	Ki	0.0429 µM
CC[C@H](C)[C@H](NC(=O)[C@H](C)NC(=O)[C@H](CCC(=O)O)NC(=O)[C@H](Cc1c[nH]cn1)NC(=O)[C@H](CC(C)C)NC(=O)[C@@H](NC(=O)[C@H](Cc1ccccc1)NC(=O)[C@H](CO)NC(=O)[C@@H](NC(=O)[C@H](CC(C)C)NC(=O)[C@H](CC(=O)O)NC(=O)[C@H](CC(C)C)NC(=O)[C@@H]1CCCN1)[C@@H](C)O)C(C)C)C(=O)O	MAOB	enzyme activity, inhibitor, fluorescence	–	–	IC50	1900 µM
CCC[N+]1(CC)CCN(c2ccc(C#N)cc2)CC1	CHRNA9	ion current, agonist, two-electrode voltage clamp	–	oocytes	EC50	1.9 µM
CN1CC[C@@]2(C)c3cc(OC(=O)Nc4ccccc4)ccc3N(C)[C@@H]12	Retinaldehyde dehydrogenase 3 (ALDH1A3, Homo sapiens, UniProt P47895)	enzyme activity, inhibitor	–	–	IC50	< 10 µM
COc1cc2c(cc1OC)CN(CCc1ccc(NC(=O)c3cccc4c(=O)c5cccc(OC)c5[nH]c34)cc1)CC2	HRH1	cell-free assay	–	–	Ki	> 10 µM
CCCCC1CNC2CCc3ccc(OC)cc3C12 (racemic)	HRH1	ligand displacement, radioligand	–	–	Ki	0.135 µM
N#C[Se]CCCCOc1ccc2c(-c3ccccc3)cc(=O)oc2c1	CA9	enzyme activity, inhibitor, stopped-flow	–	–	Ki	0.211 µM
CCC[N+]1(C)CCN(c2ccccc2)CC1	CHRNA9	ion current, agonist, two-electrode voltage clamp	–	oocytes	EC50	60 µM
CCOC(=O)c1ccc(OC(=O)CCCCCN=C(N)N)cc1	Urokinase-type plasminogen activator (PLAU, Homo sapiens, UniProt P00749)	enzyme activity, inhibitor	–	–	IC50	0.0236 µM
